{"source": "paper PMC12265513", "about": "(bioRxiv, 2025)", "key": {"[1]": {"target": "GST-fused construct of the NEDD9-SH3 domain (Homo sapiens, UniProt Q14511)", "test": "Fluorescence polarization, direct binding of FITC-labeled pep01 probe"}, "HPAECs": {"system": "HPAECs", "test": "Anti-collagen III immunofluorescence in HPAECs", "assay_type": "cell-based, human", "settings": "24 hr, n=3", "in_short": "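HPAECs grown on glass chamber slides were exposed to test compound for 24 hr. They were then fixed in 4% formalin in PBS and blocked with 10% goat albumin in PBS for 1 hr at room temperature. Primary antibody (1:100) was applied overnight at 4°C. Collagen III deposition and NEDD9-positive cells were scored by immunofluorescence.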"}, "NEDD9": {"system": "NEDD9", "test": "NEDD9 immunoblot in HPAECs", "assay_type": "cell-based, human", "settings": "50-200 μM for 30-120 min, basal conditions, vs vehicle, n=3", "in_short": "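Confluent HPAECs in EBM-2 medium received test compound from a 10 mM DMSO stock, with DMSO as vehicle, for 30, 60 or 120 min. Lysates were immunoblotted with anti-NEDD9 (1:1000) overnight at 4°C, then peroxidase secondary and ECL detection.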"}, "NEDD9-SMAD3 complex": {"system": "NEDD9-SMAD3 complex", "test": "NEDD9-SMAD3 complex formation", "assay_type": "cell-based, human", "settings": "H2O2 (500 μM) for 20 min, n=3", "in_short": "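HPAECs were treated with 500 μM H2O2 for 20 min with or without test compound. The complex was measured two ways. One was anti-NEDD9 immunoprecipitation followed by anti-SMAD3 immunoblot. The other was proximity ligation with mouse anti-NEDD9 and rabbit anti-SMAD3, normalised to total NEDD9 expression. n=3.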"}, "NEDD9-SH3 (1-64)": {"system": "NEDD9-SH3 (1-64)", "test": "Intact protein mass spectrometry, covalent modification of the SH3 domain", "assay_type": "binding", "settings": "intact MS and 2-D NMR", "in_short": "(§1)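 Dual screen: NEDD9-SH3 (1-64) and BRAF-RBD, each at 1 μM, were mixed in one reaction with 100 μM covalent fragment. Controls were 100 μM iodoacetamide or 1% DMSO. Buffer was 50 mM HEPES pH 7.4, 100 mM NaCl, 4 h at 21°C. Reactions were quenched to 0.2% formic acid and read by RapidFire QTOF MS. Hits formed a single adduct on NEDD9-SH3 at least two-fold greater than on BRAF-RBD.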"}, "BRAF-RBD": {"system": "BRAF-RBD", "test": "Intact MS counter screen", "assay_type": "binding", "settings": "deconvoluted MS", "in_short": "as §1"}}, "note": "Peptide text beside a SMILES is read from it. * marks the point of attachment. FITC = O=C1OC2(c3ccc(O)cc3Oc3cc(O)ccc32)c2ccc(NC(=S)*)cc21; Ahx = NCCCCCC(=O)O", "data": [{"smiles": "C[C@H](NC(=O)[C@H](CCC(=O)O)NC(=O)[C@H](CC(=O)O)NC(=O)CCCCCNC(=S)Nc1ccc2c(c1)C(=O)OC21c2ccc(O)cc2Oc2cc(O)ccc21)C(=O)N1CCC[C@H]1C(=O)N1CCC[C@H]1C(=O)N[C@@H](CCCCN)C(=O)N1CCC[C@H]1C(=O)N[C@@H](CO)C(=O)N[C@@H](CCCNC(=N)N)C(=O)N1CCC[C@H]1C(=O)NCC(=O)N[C@@H](Cc1ccc(O)cc1)C(=O)N1CCC[C@H]1C(=O)N[C@@H](CO)C(N)=O", "note": "[FITCylated pep01] ({FITC-Ahx}-DEAPPKPSRPGYPS-NH2)", "values": [{"measurement": "Kd", "setting": "[1]", "result": 4, "unit": "µM"}]}, {"smiles": "C=CC(=O)Nc1cc(C(F)(F)F)cc(C(F)(F)F)c1", "note": "[Fragment 1, N-[3,5-Bis(trifluoromethyl)phenyl] acrylamide]", "values": [{"measurement": "fibrosis in cellulo by anti-collagen III immunofluorescence", "setting": "HPAECs", "result": "decreased fibrosis"}, {"measurement": "NEDD9 protein quantity by immunoblot", "setting": "NEDD9", "result": "decreased NEDD9 protein quantity"}, {"measurement": "NEDD9-SMAD3 complex formation", "setting": "NEDD9-SMAD3 complex", "result": "restored NEDD9-SMAD3 complex formation"}]}, {"smiles": "C[C@@H]1CCN(C(=O)CCl)[C@@H](C(N)=O)C1", "note": "[Fragment 2, (2R,4R)-1-(2-chloroacetyl)-4-methylpiperridine-2-carboxamide]", "values": [{"measurement": "adduct formation to NEDD9-SH3", "setting": "NEDD9-SH3 (1-64)", "result": "dose- and time-dependent increase in adduct formation"}, {"measurement": "BRAF-RBD modification", "setting": "BRAF-RBD", "result": "did not show BRAF-RBD modification"}]}]}
